From ChEMBL document CHEMBL3286330, “Multivalent design of long-acting β(2)-adrenoceptor agonists incorporating biarylamines” (Bioorg Med Chem Lett, 2014)
The source made the active and inactive calls. The rule behind the calls is not given here.

Columns and labels:
[1] = species on record: Homo sapiens; assay: Selectivity ratio Ki for beta1 receptor (unknown origin) to Ki for beta2 receptor (unknown origin)
[2] = target: T1, Beta-1 adrenergic receptor (Homo sapiens, UniProt P08588); assay: Displacement of [3H]dihydroalprenolol from beta1 receptor (unknown origin) by liquid scintillation counting and cell based assay
T1 sequence (P08588 whole entry): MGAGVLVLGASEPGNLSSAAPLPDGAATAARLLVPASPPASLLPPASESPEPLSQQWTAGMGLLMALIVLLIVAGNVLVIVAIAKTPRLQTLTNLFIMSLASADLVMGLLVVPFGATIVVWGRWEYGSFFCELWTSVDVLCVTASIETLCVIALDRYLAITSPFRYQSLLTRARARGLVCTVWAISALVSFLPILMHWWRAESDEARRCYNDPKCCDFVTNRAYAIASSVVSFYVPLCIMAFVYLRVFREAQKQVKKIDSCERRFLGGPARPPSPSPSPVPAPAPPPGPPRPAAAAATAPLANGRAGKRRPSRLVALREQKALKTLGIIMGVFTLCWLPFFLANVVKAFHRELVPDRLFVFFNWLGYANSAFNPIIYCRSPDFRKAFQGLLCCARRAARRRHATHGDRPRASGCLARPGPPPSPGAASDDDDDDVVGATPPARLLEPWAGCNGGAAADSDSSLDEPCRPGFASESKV

[3] = target: T2, Beta-2 adrenergic receptor (Homo sapiens, UniProt P07550); assay: Displacement of [3H]dihydroalprenolol from beta2 receptor (unknown origin) by liquid scintillation counting and cell based assay
T2 sequence (P07550 whole entry): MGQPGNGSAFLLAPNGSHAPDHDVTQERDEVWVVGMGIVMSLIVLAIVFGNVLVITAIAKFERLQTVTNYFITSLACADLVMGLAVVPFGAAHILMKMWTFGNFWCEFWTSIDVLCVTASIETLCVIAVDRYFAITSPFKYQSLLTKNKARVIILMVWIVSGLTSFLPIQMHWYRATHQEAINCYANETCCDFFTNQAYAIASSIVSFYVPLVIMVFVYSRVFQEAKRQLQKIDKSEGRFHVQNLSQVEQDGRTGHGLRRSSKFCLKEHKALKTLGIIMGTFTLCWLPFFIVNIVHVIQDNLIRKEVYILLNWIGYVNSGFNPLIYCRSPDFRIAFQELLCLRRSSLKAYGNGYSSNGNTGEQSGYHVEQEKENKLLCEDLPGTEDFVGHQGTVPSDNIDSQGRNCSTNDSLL

[4] = target: T3, Beta-2 adrenergic receptor (Cavia porcellus, UniProt Q8K4Z4); assay: Agonist activity at beta2 receptor in guinea pig trachea assessed as fast onset of inhibition of electrically stimulated contraction
T3 sequence (Q8K4Z4 whole entry): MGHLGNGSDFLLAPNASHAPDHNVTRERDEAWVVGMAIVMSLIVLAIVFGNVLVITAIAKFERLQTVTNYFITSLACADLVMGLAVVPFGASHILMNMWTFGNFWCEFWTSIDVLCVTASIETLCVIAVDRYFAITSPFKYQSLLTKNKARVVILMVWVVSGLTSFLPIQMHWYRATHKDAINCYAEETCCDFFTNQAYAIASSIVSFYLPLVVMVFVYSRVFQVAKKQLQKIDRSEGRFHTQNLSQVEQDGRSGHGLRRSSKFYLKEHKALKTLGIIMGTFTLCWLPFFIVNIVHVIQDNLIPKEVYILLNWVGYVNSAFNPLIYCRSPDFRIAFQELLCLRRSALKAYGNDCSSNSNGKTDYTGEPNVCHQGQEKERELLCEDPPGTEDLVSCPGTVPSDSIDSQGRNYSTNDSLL

[5] = target: T2, Beta-2 adrenergic receptor; assay: Agonist activity at human recombinant beta2 receptor assessed as cAMP accumulation by radioimmunoassay and cell based assay; type: functional
[6] = species on record: Homo sapiens; assay: Selectivity ratio EC50 for human beta2 receptor to EC50 for human beta3 receptor
In short: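 cAMP accumulation in whole cells overexpressing cloned human β-adrenoceptor subtypes, measured by homogeneous radioimmunoassay (Flashplate). Reported as pEC50. Functional selectivity is the ratio of EC50 values (β3 EC50/β2 EC50 for β3; β1 EC50/β2 EC50 for β1).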

[7] = species on record: Homo sapiens; assay: Selectivity ratio EC50 for human beta2 receptor to EC50 for human beta1 receptor
In short: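 cAMP accumulation in whole cells overexpressing cloned human β2- or β1-adrenoceptor, measured by homogeneous radioimmunoassay. Selectivity is the ratio of agonist EC50s, β1 EC50/β2 EC50.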

[8] = target: T2, Beta-2 adrenergic receptor; assay: Agonist activity at human beta2 receptor in BEAS-2B cells assessed as cAMP accumulation by radioimmunoassay; type: functional, cell-based
[9] = test system: Cavia porcellus; assay: Inhibition of acetylcholine-induced bronchoconstriction in male guinea pig assessed as pulmonary resistance at 1 -100 ug/ml administered via nebulization for 10 mins measured after 1.5 hrs by plethysmograph; type: functional, organism-based
[10] = target: Beta-3 adrenergic receptor (Homo sapiens, UniProt P13945); assay: Agonist activity at human recombinant beta3 receptor assessed as cAMP accumulation by radioimmunoassay and cell based assay
Sequence of Beta-3 adrenergic receptor (P13945 whole entry): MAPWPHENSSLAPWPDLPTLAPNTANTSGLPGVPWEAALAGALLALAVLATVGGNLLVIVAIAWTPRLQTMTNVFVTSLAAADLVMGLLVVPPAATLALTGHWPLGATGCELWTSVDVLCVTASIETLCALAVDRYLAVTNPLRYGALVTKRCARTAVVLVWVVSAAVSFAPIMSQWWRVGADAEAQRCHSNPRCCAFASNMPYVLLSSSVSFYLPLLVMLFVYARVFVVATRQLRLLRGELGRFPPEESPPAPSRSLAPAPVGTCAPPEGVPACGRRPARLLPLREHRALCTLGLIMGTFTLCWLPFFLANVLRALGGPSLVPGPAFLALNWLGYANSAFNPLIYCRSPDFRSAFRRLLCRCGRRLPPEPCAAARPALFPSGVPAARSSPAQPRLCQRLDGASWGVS

[11] = target: T3, Beta-2 adrenergic receptor; assay: Agonist activity at beta2 receptor in guinea pig trachea assessed as slow onset of inhibition of electrically stimulated contraction
In short: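 Guinea pigs pretreated with 6-hydroxy-dopamine (200 mg/kg i.p.) 24 h before. Opened 5 mm tracheal rings between platinum electrodes in normal-K+ (4.7 mM) Krebs at 37 °C with 10 µM indomethacin, 1 µM choline, 3 µM guanethidine. Field stimulation: 9 V, 10 Hz, 1 ms pulses, 10 s train every 100 s. Resting tension 1 g, 1 h equilibration. Onset is the time to maximum effect at an EC80 concentration; slow is >30 min.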

[12] = test system: Cavia porcellus; assay: Inhibition of acetylcholine-induced bronchoconstriction in male guinea pig assessed as pulmonary resistance administered via nebulization for 10 mins measured after 72 hrs by plethysmograph; type: functional, organism-based
In short: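 Guinea pigs dosed by nebulizer, 72 h before measurement. Pulmonary resistance measured in anesthetized, spontaneously breathing animals by head-out plethysmograph. Bronchoconstriction induced by increasing intravenous acetylcholine doses; PD2 is the ACh dose that doubles baseline resistance.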

[13] = target: T1, Beta-1 adrenergic receptor; assay: Agonist activity at human recombinant beta1 receptor assessed as cAMP accumulation by radioimmunoassay and cell based assay

Row | Structure (SMILES) | Ratio Ki [1] | Ki [2] [nM] | Ki [3] [nM] | EC50 [5] [nM] | also measured
1 | O=CNc1cc([C@@H](O)CNCCc2ccc(NC[C@H](O)c3ccccc3)cc2)ccc1O [MILVETEROL] | 3030 | 10000 | 3.16 |  | EC50 [4]: 0.0501 nM
2 | OCc1cc(C(O)CNCCc2ccc(Nc3ccc4ccccc4c3)cc2)ccc1O (racemic) | 34 | 12600 | 316 | 2.51 | 
3 | OCc1cc(C(O)CNCCc2ccc(N3CCC(Cc4ccccc4)CC3)cc2)ccc1O (racemic) | 4.8 | 79400 | 15800 | 501 | 
4 | CSc1ccc(Nc2ccc(CCNCC(O)c3ccc(O)c(CO)c3)cc2)cc1 (racemic) | 81 | 7940 | 79.4 | 2.51 | 
5 | OCc1cc(C(O)CNCCc2ccc(Nc3ccc(O)cc3)cc2)ccc1O (racemic) | 23 | 39800 | 1580 | 200 | 
6 | CC(C)Oc1ccc(Nc2ccc(CCNCC(O)c3ccc(O)c(CO)c3)cc2)cc1 (racemic) | 158 | 15800 | 100 | 2.51 | 
7 | COc1ccc(Nc2ccc(CCNCC(O)c3ccc(O)c(CO)c3)cc2)cc1-c1ccccc1 (racemic) | 319 | 20000 | 63.1 | 1.26 | 
8 | COc1ccc(Nc2ccc(CCNC[C@H](O)c3ccc(O)c4[nH]c(=O)ccc34)cc2)cc1-c1ccccc1 |  |  |  | 0.126 | Ratio EC50 [6]: 100; Ratio EC50 [7]: 56; EC50 [8]: 0.398 nM; inhibition [9]: Active; EC50 [10]: 12.6 nM; EC50 [11]: 2 nM; inhibition [12]: Dose-dependent effect; EC50 [13]: 7.94 nM
9 | OCc1cc(C(O)CNCCCCCCOCCCCc2ccccc2)ccc1O (configuration not stated) [SALMETEROL] |  |  |  |  | EC50 [10]: 1000 nM; EC50 [11]: 31.6 nM
10 | OCc1cc(C(O)CNCCc2ccc(N3CCC(c4ccccc4)CC3)cc2)ccc1O (racemic) |  | > 10000 | 12600 | 398 | 
11 | COc1ccc(CN2CCN(c3ccc(CCNCC(O)c4ccc(O)c(CO)c4)cc3)CC2)cc1 (racemic) |  | > 10000 | > 10000 | 631 | 
12 | COc1ccc(Nc2ccc(CCNC[C@H](O)c3ccc(O)c(CO)c3)cc2)cc1-c1ccccc1 |  |  |  | 0.501 | EC50 [8]: 3.98 nM; EC50 [11]: 2 nM
13 | OCc1cc(C(O)CNCCc2ccc(N3CCN(c4ccccc4)CC3)cc2)ccc1O (racemic) |  | > 10000 | 31600 | 200 | 
14 | COc1ccc(Nc2ccc(CCNC[C@H](O)c3ccc(O)c(NC=O)c3)cc2)cc1-c1ccccc1 |  |  |  | 0.126 | Ratio EC50 [6]: 26; Ratio EC50 [7]: 75; EC50 [8]: 0.794 nM; EC50 [10]: 3.16 nM; EC50 [11]: 12.6 nM; EC50 [13]: 10 nM
15 | COc1cccc(Nc2ccc(CCNCC(O)c3ccc(O)c(CO)c3)cc2)c1 (racemic) | 17 | 12600 | 631 | 10 | 
16 | OCc1cc(C(O)CNCCc2ccc(NCc3ccc(Cl)c(Cl)c3)cc2)ccc1O (racemic) |  | > 10000 | > 10000 | 1580 | 

Row | Structure (SMILES) | Ratio Ki [1] | Ki [2] [nM] | Ki [3] [nM] | EC50 [5] [nM] | also measured
17 | OCc1cc(C(O)CNCCc2ccc(Nc3ccc(F)cc3)cc2)ccc1O (racemic) | 6.5 | 7940 | 1260 | 31.6 | 
18 | OCc1cc(C(O)CNCCc2ccc(Nc3ccc(-c4ccccc4)cc3)cc2)ccc1O (racemic) | 36 | 12600 | 316 | 7.94 | 
19 | OCc1cc(C(O)CNCCc2ccc(Nc3ccc(Oc4ccccc4)cc3)cc2)ccc1O (racemic) | 16 | 6310 | 316 | 20 | 
20 | O=C(Cc1ccccc1)NC1CCN(c2ccc(CCNCC(O)c3ccc(O)c(CO)c3)cc2)CC1 (racemic) |  | > 10000 | > 10000 | 1000 | 
21 | CC(=O)N1CCN(c2ccc(CCNCC(O)c3ccc(O)c(CO)c3)cc2)CC1 (racemic) |  | > 10000 | > 10000 | 10000 | 
22 | OCc1cc(C(O)CNCCc2ccc(Nc3cccc(-c4ccccc4)c3)cc2)ccc1O (racemic) | 40 | 12600 | 316 | 2 | 
23 | COc1ccc(Nc2ccc(CCNCC(O)c3ccc(O)c(CO)c3)cc2)cc1 (racemic) | 27 | 31600 | 1260 | 3.98 | 
24 | OCc1cc(C(O)CNCCc2ccc(NCc3ccc4ccccc4c3)cc2)ccc1O (racemic) |  | > 10000 | > 10000 | 158 | 
25 | CCOc1ccc(Nc2ccc(CCNCC(O)c3ccc(O)c(CO)c3)cc2)cc1 (racemic) | 178 | 31600 | 158 | 1.26 | EC50 [11]: 200 nM
26 | O=C(c1ccccc1)C1CCN(c2ccc(CCNCC(O)c3ccc(O)c(CO)c3)cc2)CC1 (racemic) | 3.4 | 126000 | 39800 | 1260 | 
27 | OCc1cc(C(O)CNCCc2ccc(N3CCC(CCCc4ccccc4)CC3)cc2)ccc1O (racemic) | 0.6 | 126000 | 200000 | 1580 | 
28 | OCc1cc(C(O)CNCCc2ccc(Nc3cccc4ccccc34)cc2)ccc1O (racemic) | 5.4 | 31600 | 6310 | 200 | 
29 | OCc1cc(C(O)CNCCc2ccc(Nc3ccc4c(c3)CCC4)cc2)ccc1O (racemic) | 31 | 25100 | 794 | 7.94 | 
30 | COC(=O)c1ccc(Nc2ccc(CCNCC(O)c3ccc(O)c(CO)c3)cc2)cc1 (racemic) | 36 | 10000 | 251 | 6.31 | 
31 | OCc1cc(C(O)CNCCc2ccc(Br)cc2)ccc1O (racemic) |  | > 10000 | 31600 | 25.1 | 
